The values that follow come from PMC6896334 (Cell reports, 2019).

“And” between values parts separate entries of the source, which are not always exact repeats. Equal entries are not always repeated.

Data set [1] can be described thus: 14-day toxicity study, i.p. dosing. The class given is in vivo, mouse. As to conditions: mice, 60 mg/kg i.p. bid, 14 days. In short, it runs like this: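 Mice given the test compound or vehicle (70% DMSO in water) i.p. at 60 mg/kg twice daily for 14 consecutive days. They were sacrificed 24 h after the last dose for gross and complete necropsy and clinical pathology. Clinical chemistry covered BUN, creatinine, ALP, ALT, AST, GGT, bilirubin, total protein, albumin, globulin, phosphorus, glucose, cholesterol, calcium, sodium, potassium and chloride.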

The target in data set [2] is T1, NanoLuc luciferase ID1 fusion protein (Homo sapiens, UniProt P41134).
T1 sequence (P41134 1-155): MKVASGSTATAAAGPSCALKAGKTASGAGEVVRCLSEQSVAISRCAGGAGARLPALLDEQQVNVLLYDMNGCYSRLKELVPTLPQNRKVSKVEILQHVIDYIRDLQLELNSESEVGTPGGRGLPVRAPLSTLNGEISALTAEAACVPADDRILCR
Put plainly: NanoBRET target engagement assay in permeabilized 293T cells. The class given is binding. The conditions noted are these: 2 μM AGX51 tracer, 0–60 μM competitor, 50 μg/mL digitonin. In short, it runs like this:
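293T cells transfected with an N-terminal NanoLuc–ID1 fusion construct and plated 24 h later. Cells received 2 µM fluorescent tracer plus 0–60 µM competitor, then were permeabilised with digitonin (50 µg/mL). NanoBRET Nano-Glo substrate was added and the BRET ratio read, following the kit protocol for intracellular target engagement.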

A short description of data set [3]: Pharmacokinetics in serum after i.p. injection. The class given is in vivo, mouse. As to conditions: for mean maximum serum concentration: mice. Summed up:
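Eight-week-old male BALB/c mice received a single i.p. dose of 30, 50 or 100 mg/kg in 70% DMSO, with another group given 100 mg/kg in 100% DMSO (n = 3 per group). Blood was drawn at 30 min, 1, 3, 6 and 24 h. […] was quantified by a validated LC-MS protocol.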

Data set [4] relates to HUVECs. Put plainly: HUVEC scratch assay. The conditions noted are these: 0–40 μM, 24 h. The class given is cell-based, human. Summed up:
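HUVECs grown on 0.1% fibronectin-coated wells to confluence over 24 h. They were then serum-starved for 4 h in endothelial basal medium and scratched with a pipette tip to create a cell-free zone before exposure to the test compound.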

Another data set addresses T2, Id3 (Mus musculus, UniProt P41133).
T2 sequence (P41133 1-119): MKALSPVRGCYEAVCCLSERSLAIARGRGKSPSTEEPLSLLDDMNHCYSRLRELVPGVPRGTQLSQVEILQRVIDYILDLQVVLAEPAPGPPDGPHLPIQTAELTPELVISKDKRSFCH
Put plainly: Circular dichroism. The class given is binding. In general terms: Circular dichroism is the unequal absorption of left and right circularly polarised light.

The next data set has as its target T3, E47 (Homo sapiens, UniProt P15923).
T3 sequence (P15923 1-651 isoform P15923-2): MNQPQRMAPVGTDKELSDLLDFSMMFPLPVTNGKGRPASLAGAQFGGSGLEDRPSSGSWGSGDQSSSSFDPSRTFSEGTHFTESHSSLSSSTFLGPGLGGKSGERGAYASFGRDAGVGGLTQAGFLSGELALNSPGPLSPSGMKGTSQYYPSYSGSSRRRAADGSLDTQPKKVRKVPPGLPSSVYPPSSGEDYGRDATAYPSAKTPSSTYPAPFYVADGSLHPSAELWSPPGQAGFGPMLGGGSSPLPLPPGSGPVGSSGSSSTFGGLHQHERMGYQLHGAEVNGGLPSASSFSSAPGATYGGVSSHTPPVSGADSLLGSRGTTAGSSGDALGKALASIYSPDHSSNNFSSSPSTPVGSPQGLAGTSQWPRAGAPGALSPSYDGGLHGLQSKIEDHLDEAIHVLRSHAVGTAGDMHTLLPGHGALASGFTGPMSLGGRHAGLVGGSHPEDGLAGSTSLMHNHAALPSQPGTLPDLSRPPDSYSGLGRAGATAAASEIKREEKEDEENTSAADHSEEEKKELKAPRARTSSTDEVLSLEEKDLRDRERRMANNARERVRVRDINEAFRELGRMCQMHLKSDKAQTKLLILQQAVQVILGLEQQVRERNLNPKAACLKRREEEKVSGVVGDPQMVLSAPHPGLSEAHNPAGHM
The data set is described as follows: Circular dichroism. The class given is binding. The conditions noted are these: AGX51 0, 10, 20, 50 μM.

A further data set is described as follows: Water solubility. The class given is physicochemical.
A further data set concerns ID1 mRNA. The data set is described as follows: qRT-PCR for ID1 in HCT116 cells. The class given is cell-based, human. The conditions noted are these: HCT116, 40 μM, 24 hours. In short, it runs like this:
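ID1 transcript measured by qRT-PCR after treatment, using validated QuantiTect primer sets with GAPDH as reference. Fold change was calculated by the delta-delta CT method.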
(In qPCR the cycle at which signal appears reflects the starting amount.)

The next data set deals with T4, Id1 (Mus musculus, UniProt P20067).
T4 sequence (P20067 1-148 isoform P20067-2): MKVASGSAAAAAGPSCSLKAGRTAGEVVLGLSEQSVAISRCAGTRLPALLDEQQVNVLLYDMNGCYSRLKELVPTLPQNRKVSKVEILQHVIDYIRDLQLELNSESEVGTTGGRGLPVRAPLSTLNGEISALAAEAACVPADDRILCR
The data set is described as follows: Circular dichroism. The class given is binding. The conditions noted are these: AGX51 0–50 μM; AGXA 0–110 μM in DMSO.

Data set [5] deals with HCT116 cells. The data set is described as follows: HCT116 cell cycle analysis. As to conditions: HCT116, 40 μM, 4-24 hours. The class given is cell-based, human. Summed up:
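Cells exposed to test compound or DMSO, then trypsinised, PBS-washed and fixed in 70% ethanol at −20°C. After centrifugation and PBS wash, cells were stained in PI/RNase buffer for 15 min at room temperature. DNA content was analysed by flow cytometry.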

The test system of data set [6] is HCT116 cells. The data set is described as follows: HCT116 cell viability. The class given is cell-based, human. In short, it runs like this:
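MTT viability: cells seeded at 5000/well and left overnight, then exposed to the test compound for 24 h. MTT (5 mg/mL) was added for 4 h, medium removed and formazan dissolved in DMSO. Absorbance was read at 570 nm.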

The target of a further data set is T5, Id1 (59–104) (Mus musculus, UniProt P20067).
T5 sequence (P20067 59-104): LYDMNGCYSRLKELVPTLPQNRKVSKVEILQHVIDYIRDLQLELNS
Put plainly: UV crosslinking of AGX51-XL2 to purified Id1 and mass spectrometry. The class given is binding. As to conditions: 10-fold excess of AGX51. Summed up: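 Purified Id1 (aa 59–104, 1 µg) was mixed in the dark with 19.7 ng of a benzophenone photoreactive test-compound analog in DMSO and UV-irradiated for 20 min, with a no-UV control. Samples were run in the dark on a 15% denaturing gel and silver stained. Bands were excised for mass spectrometry.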

Data set [7] relates to HUVECs. Put plainly: HUVEC cell growth. As to conditions: 20 μM, 5 days. The class given is cell-based, human. Summed up:
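HUVECs seeded at 38,000 cells per 24-well well, in triplicate for each time point, with 20 µM test compound or DMSO. Viable cells were counted by trypan blue exclusion on days 1, 3 and 5 after seeding.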

A word on the half-life: it is the time in which the quantity being followed falls by half. Read a high half-life as slow decline. The IC50 is the point on the concentration scale where inhibition reaches its midpoint. A low value points to greater potency in that assay. With `CCC(=O)N(CCC(c1ccc2c(c1)OCO2)c1ccccc1OC)Cc1ccccc1` (centres unmarked) [AGX51, N-(3-(benzo[d][1,3]dioxol-5-yl)-3-(2-methoxyphenyl)propyl)-N-benzylpropionamide], in data set [1], the “clinical chemistry parameters and hematology” value is listed as “within normal limits”; the “gross necropsy and histopathological evaluation of all major organs” value is listed as “No abnormal findings”; the mortality or morbidity result is “no mortality or morbidity was observed”; the weight loss result is listed as “no significant weight loss”. Moreover, the “competition with the AGX51 tracer (BRET ratio)” value in data set [2] is “able to compete the AGX51 tracer”. In addition, the half-life in data set [3] (male, BALB/c, mouse, serum, ip) is around 180 min. Further, the “mean maximum serum concentration” value in [3] (i.p. 30 mg/kg in 70% DMSO, 30 mg/kg) was 1.1 μg/mL and 2.7 μM. Further, the “mean maximum serum concentration” value in data set [3] (i.p. 50 mg/kg in 70% DMSO, 50 mg/kg) is 1.6 μg/mL and 4 μM. For the same molecule, the “mean maximum serum concentration” value in [3] (i.p. 100 mg/kg in 70% DMSO, compared with lower doses) is recorded as “not increased further”. Also, the “HUVEC migration after scratch” value with HUVECs [4] is given as “significantly impaired HUVEC migration”. Also, the “effect on Id3 secondary structure (CD)” value on Id3 is recorded as “small but reproducible effect”. Besides, on E47, the “interaction with E47 (CD)” value was “no evidence of an interaction”. In the data set “Water solubility”, the water solubility entry is “water insoluble”. Besides, in the data set on ID1 mRNA, the “ID1 mRNA levels” value is given as “increase in ID1 mRNA levels”. The “effect on Id1 secondary structure (CD spectra)” value on Id1 is on record as “significant alteration in the 2° structure of Id1”. In the data set with HCT116 cells [5], the cell cycle effect result is listed as “G0/G1 growth arrest”. The “cell viability (MTT)” value in the data set on HCT116 cells [6] (HCT116, 40 μM, 24 hours) is on record as “reduced cell viability”. Also, the IC50 with HCT116 cells [6] (Homo sapiens, HCT-116, 24 h) is 22.3 µM. In addition, the “AGX51-XL2 binding to Id1 in the presence of competitor” value on Id1 (59–104) was “significant decrease in AGX51-XL2 binding to Id1”. Also, the “cell viability / growth” value in the data set on HUVECs [7] was “reduced cell viability”.
